# Assay results as given in ChEMBL document CHEMBL1138242, “Synthesis, crystal structure, and activity of pyrazole-based inhibitors of p38 kinase” (J Med Chem, 2007).
# Calls of active or inactive are those of the source. The calls are words filed in the database; no cut-off is given here.
# What was measured:
# [1] = system: Rattus norvegicus; assay: Inhibition of LPS-induced TNF production in rat pretreated at 20 mg/kg, po after […] by ELISA; assay type: functional
# [2] = system: Rattus norvegicus; assay: Inhibition of LPS-induced TNF production in rat pretreated at 5 mg/kg, po after […] by ELISA; assay type: functional
# [3] = target: MAP kinase p38 (Homo sapiens, UniProt O15264+Q15759+Q16539+P53778); assay: Inhibition of p38 MAPK activity assessed as EGFR phosphorylation; assay type: protein assay
# [4] = system: Mus musculus; assay: Decrease of arthritis incidence in collagen-induced DBA/1 mouse at 15 mg/kg, po bid; assay type: functional, organism-based; design: dose 15 mg/kg
# How it was run: (§1)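 Male DBA/1 mice; arthritis induced by subcutaneous type II chick collagen in Freund's adjuvant on days 1 and 21. Test agent given by oral gavage twice daily in Methocel/Tween, days 21-56. Weekly ip anti-TNF antibody served as comparator. Animals scored for signs of arthritis, with incidence compared with vehicle by logistic regression (p < 0.05); 8-10 mice per group.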
# [5] = system: Mus musculus; assay: Decrease of arthritis incidence in collagen-induced DBA/1 mouse at 30 mg/kg, po bid; assay type: functional, organism-based; design: dose 30 mg/kg; how it was run: as §1
Structure (SMILES),inhibition in vivo at 20 mg/kg [1] [%],inhibition in vivo at 5 mg/kg [2] [%],also measured
OC1CCN(c2[nH]nc(-c3ccc(Cl)cc3)c2-c2ccncc2)CC1,91,52,–
CC1CN(c2[nH]nc(-c3ccc(Cl)cc3)c2-c2ccncc2)CCN1 (stereo not drawn),95,84,IC50 [3]: 16 nM
CC1CN(c2[nH]nc(-c3ccc(Cl)cc3)c2-c2ccncc2)CC(C)N1 (stereo not drawn),96,93,–
Clc1ccc(-c2n[nH]c(N3CCc4ccccc4C3)c2-c2ccncc2)cc1,12,–,–
Clc1ccc(-c2n[nH]c(N3CCN4CCC[C@H]4C3)c2-c2ccncc2)cc1,89,–,–
Clc1ccc(-c2n[nH]c(N3CCC4CCCCC4C3)c2-c2ccncc2)cc1 (stereo not drawn),11,–,–
CC1CCN(c2[nH]nc(-c3ccc(Cl)cc3)c2-c2ccncc2)CC1,16,–,–
CC1CC(C)CN(c2[nH]nc(-c3ccc(Cl)cc3)c2-c2ccncc2)C1 (stereo not drawn),53,–,–
CN1CCN(c2[nH]nc(-c3ccc(Cl)cc3)c2-c2ccncc2)CC1,95,98,Activity [4]: Active; Activity [5]: Active
Clc1ccc(-c2n[nH]c(N3CCCC4CCCCC43)c2-c2ccncc2)cc1 (stereo not drawn),33,–,–
OC1CCCN(c2[nH]nc(-c3ccc(Cl)cc3)c2-c2ccncc2)C1 (stereo not drawn),75,–,–
